Reference: ChEMBL document CHEMBL2157878, “In vitro cellular uptake and dimerization of signal transducer and activator of transcription-3 (STAT3) identify the photosensitizing and imaging-potential of isomeric photosensitizers derived from chlorophyll-a and bacteriochlorophyll-a” (J Med Chem, 2011)
Calls of active or inactive are those of the source. No cut-off for these calls is given here.

Key:
BCC1 [1] = experiment: Increase in STAT3 cross linking level in human BCC1 cells assessed as dimerization of STAT3 after 9 mins by Western blotting in presence of 665 nm light
Colon 26 [2] = experiment: Drug uptake in mouse Colon 26 cells at 400 nM after 24 hrs by flow cytometry; assay type: ADME, cell-based; conditions: colon 26, 24 h, 0.4 µM
Method in brief: (§1)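 Colon26 cells seeded at 0.33×10⁶ per well and grown overnight, then given 100–800 nM PS in triplicate at 37°C, with no-PS wells for autofluorescence. Harvested by trypsin, spun cold, and run on flow cytometry (Ex 633 nm, Em 730±45 nm, 10,000 events). Value is mean fluorescence of triplicates minus autofluorescence.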

[3] = Drug uptake in BALB/c mouse tumor xenografted with mouse Colon 26 cells at 1 umol/kg, iv after 24 hrs by fluorescence imaging; assay type: ADME, organism-based, Neoplasm; conditions: in vivo
Method in brief: (§2)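 BALB/c mice (3/group) with Colon26 tumours (1×10⁶ cells s.c., right axilla, grown to 4–5 mm) were shaved and given 1.0 μmol/kg PS i.v. Whole-body fluorescence imaged under ketamine/xylazine at 24, 48 and 72 h: 540/40 nm illumination, long-pass emission filter, spectral unmixing of autofluorescence. Read-out is mean intensity of a 20 mm tumour ROI (AU), mean ± SD of 3 mice.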

[4] = Drug uptake in human BCC1 cells assessed as deposition in mitochondria at 200 nM after 30 mins by phase contrast microscopy; assay type: ADME; conditions: bcc1, 0.5 h, 0.2 µM
Method in brief: (§3)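 BCC1 cells in subconfluent culture, washed and incubated 30 min in serum-free DMEM with 200 nM PS. Washed free of PS and imaged at 640X under phase contrast and HPPH fluorescence (Ex 410/40, Em 675/750 nm). Cell PS also quantified by solubilising cells and reading fluorescence (Ex 415, Em 667 nm).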

Mus musculus [5] = experiment: Drug uptake in BALB/c mouse xenografted with mouse Colon 26 cells at 1 umol/kg, iv after 24 hrs by fluorescence imaging; assay type: ADME, organism-based; conditions: in vivo
Method in brief: as §2

BCC1 [6] = experiment: Induction of apoptosis in human BCC1 cells assessed as survival after 24 hrs by trypan blue assay; assay type: functional, cell-based
Method in brief: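 BCC1 cells were loaded for 2 h in serum-free DMEM with 2-fold serial dilutions of photosensitizer. After washing, they were illuminated in serum-free medium at 37° with 665 nm dye-laser light for 9 min (3 J/cm²). Cells were then cultured 24 h in DMEM/10% FCS and trypsinized. Trypan blue-excluding cells were counted by hemocytometer and expressed relative to untreated controls.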

Zone of skin = experiment: Drug uptake in skin of BALB/c mouse xenografted with mouse Colon 26 cells measured after removal of tumor at 1 umol/kg, iv after 24 hrs by fluorescence imaging; assay type: ADME, organism-based; conditions: in vivo
Method in brief: (§4)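 BALB/c mice carried subcutaneous Colon26 tumors (1×10⁶ cells, right posterior axilla) grown to 4–5 mm and were given 1 μmol/kg i.v. At 24 h the tumor was surgically removed and imaged, and the skin flap was imaged separately. Excitation was 540/40 nm with long-pass emission, followed by spectral unmixing of autofluorescence.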

[7] = Photostability of the compound in 17% bovine calf serum assessed as rate of photobleaching at 6.5 uM after 20 to 22 mins in presence of light (75 mW/cm'2); assay type: ADME; conditions: cattle, read-out: Drug degradation
Method in brief: (§5)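 Equimolar (6.5 μM) photosensitizer solutions in 17% bovine calf serum were irradiated at 75 mW/cm². Absorption spectra were recorded at successive time points, and the normalized long-wavelength absorbance was plotted against time to follow photobleaching.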

[8] = Drug uptake in human BCC1 cells assessed as deposition in mitochondria at 200 nM after 30 mins by HPPH fluorescence spectrophotometry; assay type: ADME; conditions: bcc1, 0.5 h, 0.2 µM
Method in brief: as §3

Colon 26 [9] = experiment: Antitumor activity against mouse Colon 26 cells xenografted in parenterally dosed BALB/c mouse assessed as tumor cure at 1 umol/kg after 24 hrs followed by illumination with 128 J/cm'2, 14 mW/cm'2 laser light measured after 60 days; assay type: functional
Method in brief: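 Subcutaneous Colon26 tumours in BALB/c mice (10/group), dosed at 4–5 mm diameter with 1 μmol/kg PS. At 24 h, unanaesthetised restrained mice received laser light to the tumour (665, 660 or 674 nm by compound; 128 J/cm², 14 mW/cm²). Tumours measured daily (V = L·W²/2). Cure means no palpable tumour by day 60–90. Euthanasia at 400 mm³.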

BCC1 [10] = experiment: Reduction in EGFR levels in human BCC1 cells after 9 mins by Western blotting in presence of 665 nm laser light; assay type: functional, cell-based
Method in brief: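 BCC1 cells were incubated 2 h in serum-free DMEM with 2-fold serially diluted photosensitizer, washed, and illuminated with 665 nm light for 9 min (3 J/cm²). They were extracted immediately in RIPA buffer. Extracts (20 μg protein) were run on 6–10% SDS gels and immunoblotted for STAT3, EGFR, p38 and P-p38 with ECL detection. STAT3 crosslinking was scored as percent conversion of monomer into dimer form I.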

Colon 26 [11] = experiment: Photosensitizing activity in mouse Colon 26 assessed as cell viability at 0.0625 uM after 24 hrs followed by illumination with 665 nm laser light and 48 hrs incubation in dark by MTT assay in presence of serum; assay type: functional, cell-based
Method in brief: (§6)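 Colon26 cells, 3×10³/well in RPMI/10% FCS, were incubated 24 h in the dark with photosensitizer at 0.3 μM or 0.0625 μM. Medium was replaced with drug-free complete medium before illumination at 0–4 J/cm², 3.2 mW/cm², at each compound's peak wavelength (660, 665 or 674 nm). After 48 h in the dark, MTT was added for the last 4 h and absorbance read at 570 nm. Four replicate wells per condition, three independent experiments.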

[12] = target: MAP kinase p38 (Homo sapiens) (UniProt O15264+Q15759+Q16539+P53778); experiment: Activation of p38 MAPK in human BCC1 cells assessed as dimerization of STAT3 after 9 mins by Western blotting in presence of 665 nm laser light; assay type: cell-based
Method in brief: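 Subconfluent BCC1 cells, 2 h in serum-free DMEM with 2-fold serially diluted PS, then 665 nm dye-laser light for 9 min at 37°C (3 J/cm²) in serum-free medium. Cells extracted immediately and lysed in RIPA. 20 μg protein run on 6–10% SDS gels and immunoblotted for STAT3, p38/P-p38 and EGFR with ECL detection. Crosslinking given as % monomeric STAT3 converted to dimer form I.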

[13] = system: BCC1 cells (Homo sapiens); experiment: Ratio of drug uptake in human BCC1 cells in serum free medium to drug uptake in human BCC1 cells in medium containing 10% fetal calf serum by fluorescent microscopy
Mus musculus [14] = experiment: Drug uptake in BALB/c mouse xenografted with mouse Colon 26 cells at 1 umol/kg, iv after 48 hrs by fluorescence imaging; assay type: ADME, organism-based; conditions: in vivo
Method in brief: as §2

Mus musculus [15] = experiment: Drug uptake in BALB/c mouse xenografted with mouse Colon 26 cells at 1 umol/kg, iv after 72 hrs by fluorescence imaging; assay type: ADME, organism-based; conditions: in vivo
Method in brief: as §2

[16] = Drug uptake in tumor of BALB/c mouse xenografted with mouse Colon 26 cells at 1 umol/kg, iv after 24 hrs by fluorescence imaging; assay type: ADME, organism-based, Neoplasm; conditions: in vivo
Method in brief: as §4

[17] = Drug uptake in human BCC1 cells at 200 nM incubated for 30 mins measured after 4 to 24 hrs by fluorescent microscopy; assay type: ADME, cell-based; conditions: bcc1, 0.5 h, 0.2 µM
Colon 26 [18] = experiment: Drug uptake in mouse Colon 26 cells at 800 nM after 24 hrs by flow cytometry; assay type: ADME, cell-based; conditions: colon 26, 24 h, 0.8 µM
Method in brief: as §1

[19] = Drug uptake in human BCC1 cells assessed as subcellular localization at 3.2 uM after 4 hrs by HPPH fluorescence spectrophotometry; assay type: ADME, cell-based; conditions: bcc1, 4 h
Method in brief: (§7)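 BCC1 cells incubated 30 min in serum-free DMEM with 3.2 μM or 0.2 μM PS, washed, and imaged at 640X under phase contrast or HPPH fluorescence. Cultures then kept a further 4 h in PS- and serum-free DMEM and imaged again under the same conditions to follow subcellular redistribution.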

[20] = Drug uptake in human BCC1 cells assessed as subcellular localization at 3.2 uM after 4 hrs by phase contrast microscopy; assay type: ADME, cell-based; conditions: bcc1, 4 h
Method in brief: as §7

[21] = Drug uptake in human BCC1 cells assessed as deposition in mitochondria at 3.2 uM after 30 mins by HPPH fluorescence spectrophotometry; assay type: ADME; conditions: bcc1, 0.5 h
Method in brief: as §7

[22] = Drug uptake in human BCC1 cells assessed as deposition in mitochondria at 3.2 uM after 30 mins by phase contrast microscopy; assay type: ADME; conditions: bcc1, 0.5 h
Method in brief: as §7

[23] = Drug uptake in human BCC1 cells at 200 nM after 30 mins by fluorescent microscopy; conditions: bcc1, 30 min, 0.2 µM
Liver = experiment: Drug uptake in parenterally dosed BALB/c mouse liver xenografted with mouse Colon 26 cells after 72 hrs by PET analysis; assay type: ADME, organism-based; conditions: in vivo
Method in brief: (§8)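 Tumor-bearing BALB/c mice (Colon26, subcutaneous) received ¹²⁴I-labeled photosensitizer via the tail vein at 15–50 μCi. Three mice per time point were sacrificed at 24, 48 and 72 h. Organs were removed, weighed and counted in a γ-well counter. Uptake was expressed as %ID/g tissue.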

[24] = Drug uptake in human BCC1 cells assessed as subcellular localization at 0.2 uM after 4 hrs by phase contrast microscopy; assay type: ADME, cell-based; conditions: bcc1, 4 h
Method in brief: as §7

Spleen = experiment: Drug uptake in parenterally dosed BALB/c mouse spleen xenografted with mouse Colon 26 cells after 72 hrs by PET analysis; assay type: ADME, organism-based; conditions: in vivo
Method in brief: as §8

Colon 26 [25] = experiment: Photosensitizing activity in mouse Colon 26 assessed as cell viability at 0.3 uM after 24 hrs followed by illumination with 665 nm laser light and 48 hrs incubation in dark by MTT assay; assay type: functional, cell-based
Method in brief: as §6

[26] = Drug uptake in human BCC1 cells assessed as deposition in mitochondria at 0.2 uM after 30 mins by HPPH fluorescence spectrophotometry; assay type: ADME; conditions: bcc1, 0.5 h
Method in brief: as §3

[27] = Drug uptake in human BCC1 cells assessed as deposition in mitochondria at 0.2 uM after for 30 mins by phase contrast microscopy; assay type: ADME; conditions: bcc1, 0.5 h
Method in brief: as §3

[28] = Drug uptake in human BCC1 cells assessed as subcellular localization at 0.2 uM after 4 hrs by HPPH fluorescence spectrophotometry; assay type: ADME, cell-based; conditions: bcc1, 4 h
Method in brief: as §7

Intestine = experiment: Drug uptake in parenterally dosed BALB/c mouse intestine xenografted with mouse Colon 26 cells after 72 hrs by PET analysis; assay type: ADME, organism-based; conditions: in vivo, other
Method in brief: as §8

[29] = Photostability of the compound in 17% bovine calf serum assessed as decrease in rate of photobleaching at 6.5 uM after 40 mins in presence of light (75 mW/cm'2); assay type: ADME; conditions: cattle
Method in brief: as §5

Muscle tissue = experiment: Drug uptake in BALB/c mouse muscle xenografted with mouse Colon 26 cells at 150 uCi administered parenterally after 2 hrs by PET analysis; assay type: ADME, tissue-based; conditions: in vivo
Heart = experiment: Drug uptake in BALB/c mouse heart xenografted with mouse Colon 26 cells at 150 uCi administered parenterally after 2 hrs by PET analysis; assay type: ADME, tissue-based; conditions: in vivo, other
[30] = Drug uptake in BALB/c mouse tumor xenografted with mouse Colon 26 cells at 150 uCi administered parenterally after 2 hrs by PET analysis; assay type: ADME, Neoplasm; conditions: in vivo, other

Drug uptake (Colon 26 [2])	Drug uptake [3]	Drug uptake [4]	Drug uptake (Mus musculus [5])	Drug uptake (Zone of skin)	degraded at 6.5 µM [7]	Drug uptake [8]	Activity [12]	Ratio [13]	Drug uptake (Mus musculus [14])	Drug uptake (Mus musculus [15])	Drug uptake [16]	Drug uptake [17]	Drug uptake (Colon 26 [18])	Structure (SMILES)	Activity (BCC1 [1])	Activity (BCC1 [6])	Activity (Colon 26 [9])	Activity (BCC1 [10])	Activity (Colon 26 [11])	also measured
Active	Active	Active	Active	Not Active	50%	Active	Active	4	Active	Active	Active	Active	Active	CC[C@H]1c2cc3[nH]c4c(c5nc(cc6[nH]c(cc(n2)[C@@H]1C)c(C(C)OCc1cccc(I)c1)c6C)C(C)=C5CCC(=O)O)CC(=O)c4c3C (some centres undefined)	Active	Dose-dependent effect	60%	Active	Active	
		Active				Active	Active	5						CCC1=C(C)c2cc3[nH]c(cc4nc(c5c6[nH]c(cc1n2)c(C)c6C(=O)C5)C(CCC(=O)OC)[C@@H]4C)c(C)c3C(C)OCc1cccc(I)c1 (some centres undefined)	Active	Dose-dependent effect	20%	Active		Drug uptake [19]: Active; Drug uptake [20]: Active; Drug uptake [21]: Active; Drug uptake [22]: Active; Drug uptake [23]: Active
Active	Active	Active	Active	Not Active	50%	Active	Active	4	Active	Active	Active	Active	Active	CCC1=C(C)c2cc3[nH]c(cc4nc(c5c6[nH]c(cc1n2)c(C)c6C(=O)C5)C(CCC(=O)O)[C@@H]4C)c(C)c3C(C)OCc1cccc(I)c1 (some centres undefined)	Active	Dose-dependent effect		Active	Active	Drug uptake (Liver): Active; Drug uptake [24]: Active; Drug uptake (Spleen): Active; Activity (Colon 26 [25]): Active; Drug uptake [26]: Active; Drug uptake [27]: Active; Drug uptake [28]: Active; Drug uptake (Intestine): Active
Active	Not Active	Active	Active		50%	Active	Active	4	Active	Active		Active	Active	CCc1c(C)c2cc3nc(c4c5[nH]c(cc6nc(cc1[nH]2)C(C)=C6C(C)OCc1cccc(I)c1)c(C)c5C(=O)C4)[C@@H](CCC(=O)O)[C@@H]3C (some centres undefined)	Active	Dose-dependent effect	inactive	Active	Active	Stability [29]: Stable
														OC[C@H]1O[C@@H](O)[C@H]([18F])[C@@H](O)[C@@H]1O [FLUDEOXYGLUCOSE-F18]						Drug uptake (Muscle tissue): Active; Drug uptake (Heart): Active; Drug uptake [30]: Active
